# Assays:
# [1] = Concentration required to reduce HSV-1 F virus induced cytogenicity in primary rabbit kidney (PRK); Range is 1-2; assay type: functional; details: Oryctolagus cuniculus; read-out: ID50 (the source's name)
# [2] = Concentration required to reduce HSV-1 KOS virus induced cytogenicity in primary rabbit kidney (PRK); Range is 1-2; assay type: functional; details: Oryctolagus cuniculus; read-out: ID50 (the source's name)
# [3] = Concentration required to reduce HSV-1 McIntyre virus induced cytogenicity in primary rabbit kidney (PRK); assay type: functional; details: Oryctolagus cuniculus, read-out: ID50 (the source's name)
# [4] = Concentration required to reduce HSV-2 Lyons virus induced cytogenicity in primary rabbit kidney (PRK); Range is 2-4; assay type: functional; details: Oryctolagus cuniculus; read-out: ID50 (the source's name)
# [5] = Concentration required to reduce HV2 196 virus induced cytogenicity in primary rabbit kidney (PRK); Range is 1-4; assay type: functional; details: Oryctolagus cuniculus; read-out: ID50 (the source's name)
# [6] = Concentration required to reduce [1,2-H]dUrd incorporation into DNA in primary rabbit kidney (PRK); assay type: functional; details: Oryctolagus cuniculus; read-out: ID50 (the source's name)
# Method in brief: (§1)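 PRK cell cultures (10^5 cells per well) were pulsed with 2'-deoxy[1',2'-3H]uridine (42 Ci/mmol) at 0.25 μCi, or 6 pmol, per well. Compound concentration cutting label incorporation into cellular DNA by 50% was taken as ID50.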
# [7] = Concentration required to reduce [Me-H]dThd incorporation into DNA in primary rabbit kidney (PRK); assay type: functional; details: Oryctolagus cuniculus, read-out: ID50 (the source's name)
# Method in brief: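 [methyl-3H]dThd incorporation into DNA of primary rabbit kidney cell cultures was measured with test compound present. ID50 is the concentration reducing dThd incorporation into DNA by 50%.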
# [8] = Minimum Cytotoxic concentration in primary rabbit kidney (PRK); assay type: tissue-based, Oryctolagus cuniculus; details: primary rabbit kidney (PRK) cells
# Method in brief: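 Primary rabbit kidney cell cultures, the same cells used for the virus cytopathogenicity assays, were exposed to the compound. Cytotoxicity was read as the lowest concentration causing a microscopically visible change in cell morphology.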
# [9] = Concentration required to reduce vaccinia virus induced cytogenicity in primary rabbit kidney (PRK); Range is 0.1-0.2; assay type: functional; details: Oryctolagus cuniculus; read-out: ID50 (the source's name)
# [10] = Concentration required to reduce virus HSV-2G induced cytogenicity in primary rabbit kidney (PRK); Range is 1-2; assay type: functional; details: Oryctolagus cuniculus; read-out: ID50 (the source's name)
# [11] = Ratio of ID50 for [Me-H]dThd to ID50 for [1,2-H]dUrd; assay type: functional
# Method in brief: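 The ratio is the ID50 for [Me-3H]dThd incorporation divided by the ID50 for [1',2'-3H]dUrd incorporation into PRK cell DNA. Each ID50 is the concentration giving 50% reduction of incorporation. The ratio is treated as a parameter for selective in vivo thymidylate synthetase inhibition.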
# [12] = Concentration required to reduce HSV-1 F virus induced cytogenicity in primary rabbit kidney (PRK); assay type: functional; details: Oryctolagus cuniculus; read-out: ID50 (the source's name)
# [13] = Concentration required to reduce HSV-1 KOS virus induced cytogenicity in primary rabbit kidney (PRK); assay type: functional; details: Oryctolagus cuniculus; read-out: ID50 (the source's name)
# [14] = Concentration required to reduce HSV-2 Lyons virus induced cytogenicity in primary rabbit kidney (PRK); assay type: functional; details: Oryctolagus cuniculus; read-out: ID50 (the source's name)
# [15] = Concentration required to reduce HV2 196 virus induced cytogenicity in primary rabbit kidney (PRK); assay type: functional; details: Oryctolagus cuniculus; read-out: ID50 (the source's name)
# [16] = Concentration required to reduce [1,2-H]dUrd incorporation into DNA in n primary rabbit kidney (PRK); assay type: functional; details: Oryctolagus cuniculus; read-out: ID50 (the source's name); method in brief: as §1
# [17] = Concentration required to reduce virus HSV-2G induced cytogenicity in primary rabbit kidney (PRK); assay type: functional; details: Oryctolagus cuniculus; read-out: ID50 (the source's name)
# [18] = Concentration required to reduce vaccinia virus induced cytogenicity in primary rabbit kidney (PRK); assay type: functional; details: Oryctolagus cuniculus; read-out: ID50 (the source's name)
SMILES,IC50 [1],IC50 [2],IC50 [3],IC50 [4],IC50 [5],IC50 [6],IC50 [7],MCC [8],IC50 [9],IC50 [10],Ratio [11],IC50 [12],IC50 [13],IC50 [14],IC50 [15],IC50 [16],IC50 [17],IC50 [18]
O=Cc1cn([C@H]2C[C@H](O)[C@@H](CO)O2)c(=O)[nH]c1=O,1 mg/L,1 mg/L,0.7 mg/L,2 mg/L,1 mg/L,0.2 mg/L,75 mg/L,4 µg/mL,0.1 mg/L,1 mg/L,375,,,,,,,
O=c1[nH]c(=O)n([C@H]2C[C@H](O)[C@@H](CO)O2)cc1C1SCCS1,,,300 mg/L,,,,100 mg/L,> 400 µg/mL,,,1,150 mg/L,300 mg/L,> 400 mg/L,300 mg/L,100 mg/L,200 mg/L,200 mg/L
O=c1[nH]c(=O)n([C@H]2C[C@H](O)[C@@H](CO)O2)cc1/C=N/O,,,0.7 mg/L,,,7.5 mg/L,300 mg/L,100 µg/mL,,,40,1 mg/L,0.7 mg/L,20 mg/L,20 mg/L,,7 mg/L,10 mg/L
